STEP block: inhibitors of human striatal-enriched phosphatase STEP; P54829; recombinant STEP, OMFP fluorogenic substrate, fluorescence; inhibition, % at 20 µM; 360,000 tested, 0.25% active;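 active = inhibition at 20 µM, scaled per plate between control wells, above about 37%, limit read from the data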;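 also: 0% = DMSO with enzyme and substrate and 100% = substrate only without enzyme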
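Material: STEP (striatal-enriched tyrosine phosphatase) enzyme, cell-free | Medium: 50 mM Bis-Tris pH 6.0 with 2.5 mM DTT and 0.005% Tween 20 | Read-out: Percent inhibition scaled to no-enzyme and uninhibited-enzyme controls, plate-pattern corrected | Signal: Fluorescence read at 480 nm ex / 540 nm em | Times: 20 min reaction, room temperature, in the dark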
DNMT1 inh: blocks human DNA methyltransferase DNMT1 | P26358 | DNMT1 molecular beacon, Hinp1I cleavage, fluorescence | inhibition (reported as % activation of signal), % at 10 µM | 360,000 tested, 0.83% active | AID 588458; in the data active = inhibition above about 50%
Scp-1 inhibitor: inhibitors of human Scp-1 phosphatase; Q9GZU7; Recombinant Scp1, phosphopeptide, malachite green phosphate absorbance; inhibition, % at 20 µM; 340,000 tested, 0.88% active;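 active = inhibition above about 50% at 20 µM, limit read from the data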;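 also: plate controls were DMSO wells with enzyme for no effect and wells lacking enzyme for full effect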
Target sequence (Q9GZU7 76-261 limits assumed): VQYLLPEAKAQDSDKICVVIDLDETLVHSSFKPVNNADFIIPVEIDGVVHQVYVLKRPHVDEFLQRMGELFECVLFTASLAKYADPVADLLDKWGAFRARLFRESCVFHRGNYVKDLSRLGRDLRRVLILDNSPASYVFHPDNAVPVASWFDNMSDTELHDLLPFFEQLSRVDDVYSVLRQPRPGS
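System: truncated SCP-1 phosphatase (76-261aa); medium: Tris acetate buffer pH 5.5 with MgCl2 and Tween-20; incubation: 45 min room-temperature reaction, 5 min colour, 30 min stabiliser; compound: single 20 µM dose, 1% DMSO; reagent: Phosphorylated 17-residue peptide substrate; read-out: % inhibition at 20 µM; technique: colorimetric free-phosphate detection, absorbance 630 nm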
LMPTP inh: LMPTP (human) inhibition; P24666; recombinant LMPTP-A, OMFP fluorogenic substrate, fluorescence intensity; inhibition, % at 20 µM; 360,000 tested, 0.22% active; AID 651560;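 active = compounds that cut the enzyme signal by at least half of the control window in the single-dose screen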;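 also: plate controls were DMSO wells with enzyme plus substrate for no effect and substrate without enzyme for full effect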
Target sequence (P24666 whole entry, looked up): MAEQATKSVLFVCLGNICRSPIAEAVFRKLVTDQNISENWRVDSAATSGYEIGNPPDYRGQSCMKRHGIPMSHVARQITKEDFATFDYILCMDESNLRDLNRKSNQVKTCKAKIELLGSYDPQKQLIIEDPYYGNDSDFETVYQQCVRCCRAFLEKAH
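Test system – LMPTP-A enzyme · Amount – LMPTP-A at 0.625 nM final in the reaction · Buffer or medium – Bis-Tris pH 6.0, DTT, detergent · Reagent – OMFP 400 µM · Doses – single 20 µM dose · Schedule – reaction 50 min, room temperature, dark · Detection – fluorescence intensity of OMFP turnover product · Evaluation – percent inhibition versus substrate-only and uninhibited controls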
SUMO1-SIM PPI: SUMO1-SIM interaction modulation | P63165 | SUMO1 binding to a labelled peptide, TR-FRET, 1 h | inhibition, % at 20 µM | 360,000 tested, 0.33% active | AID 602429; in the data active = inhibition above about 37%
Target sequence (P63165 whole entry, looked up): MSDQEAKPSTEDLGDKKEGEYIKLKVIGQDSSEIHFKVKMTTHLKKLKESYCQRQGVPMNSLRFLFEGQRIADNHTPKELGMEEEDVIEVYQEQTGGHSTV
DNMT1 inh conf: DNMT1 inhibition confirmation, single concentration; DNMT1 molecular beacon HinP1I cleavage, fluorescence; shares compounds with DNMT1 inh; 2,300 tested, 8% active; AID 602385; inhibition, % at 10 µM;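 active = average inhibition of at least 30% in the single-concentration confirmation test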
Beacon interf: shows spectral interference in the DNMT1 beacon assay. shares compounds with DNMT1 inh. DNMT1 molecular beacon spectral interference counterscreen, fluorescence 485/520. activation (fluorescence interference), % at 10 µM. 2,300 tested, 1% active. AID 602387;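 active = activation of at least 30% at 10 µM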;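 also: DNMT1 catalytic domain with a HinP1I cleavage step and a FAM/dabcyl DNA beacon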
* marks the source's active call; other numbers are inactive results; nt = no result shown. Hits are enriched below; roughly 1.8% of the tested compounds scored in any of these assays.

SMILES | STEP block | DNMT1 inh | Scp-1 inhibitor | LMPTP inh | SUMO1-SIM PPI | DNMT1 inh conf | Beacon interf
O=C(N/N=C/c1ccc2c(c1)OCO2)c1sc2cc(Cl)ccc2c1Cl | 5 | 67* | 3 | 2 | -2 | 4 | -5
O=C(O)CSc1ncnc2nc[nH]c12 | 0 | -1 | -14 | -1 | 1 | nt | nt
COc1cccc(NC(=O)CSc2nnc(-c3ccco3)c(-c3ccco3)n2)c1 | 9 | 87* | 66* | 3 | 26 | 2 | 0
Cc1cc(O)c(NC(=O)c2cccc([N+](=O)[O-])c2)cc1C | 16 | 2 | 1 | -1 | -11 | nt | nt
O=C1/C(=C/c2ccco2)Oc2c1ccc(O)c2CN1CCCCC1 | 1 | 79* | 14 | 16 | 0 | 15 | 11
Cc1c(C)c2cc(Cl)c(OCC(=O)Nc3ccccn3)cc2oc1=O | -2 | 65* | nt | -1 | 71* | 3 | 4
O=c1[nH]c(=O)c2nc3c4ccccc4c4ccccc4c3nc2[nH]1 | 0 | 79* | 26 | 13 | 84* | 4 | -1
O=C1CCC/C(=N/NC(=O)C2CCN(S(=O)(=O)c3cccs3)CC2)C1 | -3 | 71* | -7 | -1 | 0 | 1 | 4
CNc1cc(C(F)(F)F)nc(-c2ccccn2)n1 | -1 | 1 | -2 | 0 | 4 | nt | nt
O=C(CCN1C(=O)/C(=C/c2cccs2)SC1=S)Nc1cccc(C(=O)O)c1 | 5 | 2 | 36 | 1 | -2 | nt | nt
CCOc1ccc(N2CC(C(=O)Nc3cccc(S(=O)(=O)N4CCCCC4)c3)CC2=O)cc1 (configuration not stated) | -1 | -5 | -6 | 1 | 4 | nt | nt
O=C1c2ccccc2-c2onc3ccc(N4CCCC4)c1c23 | -58 | 25 | 7 | 19 | 9 | nt | nt
COc1cccc(CNC(=O)Cc2ccc(Br)cc2)c1 | -2 | 70* | 0 | 0 | 7 | 2 | 2
COc1ccc(NC(=O)N(C)C[C@@H]2OCc3cn(nn3)CCCC(=O)N([C@@H](C)CO)C[C@H]2C)cc1 | 3 | 63* | nt | -2 | 3 | 3 | 3
COc1ccc(N2C3=C(C(=O)CC(C)(C)C3)C(c3ccccc3OC)C3=C2CC(C)(C)CC3=O)cc1 | 0 | -8 | -10 | 1 | -7 | nt | nt
O=C(Nc1ccc(N2CCCC2)cc1)c1ccc(Br)o1 | 4 | 81* | -3 | 43 | -7 | 2 | -1
CCCCc1cc(=O)oc2cc(OCC(=O)NCCN3CCOCC3)ccc12 | 0 | 2 | -6 | 0 | -8 | nt | nt
Cc1ccc(-c2nc3ccccc3s2)cc1NC(=S)NC(=O)/C=C/c1ccco1 | 6 | 54* | -8 | 0 | 13 | -2 | -5
CNc1ncnc2c1ncn2[C@H]1CN(Cc2ccncc2)C[C@@H](CO)O1 | 0 | -4 | nt | -1 | 4 | nt | nt
CC(=O)NN1C(=O)/C(=C\c2ccc(Br)o2)SC1=S | 17 | 81* | 6 | 2 | 25 | 2 | 2
CCOC(=O)c1c(NC(=O)COC(=O)Cn2c(C)nc3ccccc32)sc2c1CCCC2 | 10 | 65* | 5 | 27 | -9 | 5 | 1
Cc1ccc(-c2nc3ncccc3o2)cc1NC(=O)Cc1ccc(Cl)cc1 | -4 | 76* | -12 | -1 | 1 | 3 | 4
O=C(N=Nc1c(O)n(Cc2ccccc2)c2ccccc12)c1cc2ccccc2cc1O | 3 | 82* | 37 | 12 | -6 | 2 | -8
CC(=O)C[C@H](O)CC(=O)[C@H]1OC(=O)[C@@H](C)CCCCc2ccccc21 | -3 | 4 | -2 | -1 | 5 | nt | nt
COc1ccc(-c2c(C)c3ccc(O)cc3oc2=O)cc1OC | -2 | 6 | -9 | -2 | -19 | nt | nt
SMILES | STEP block | DNMT1 inh | Scp-1 inhibitor | LMPTP inh | SUMO1-SIM PPI | DNMT1 inh conf | Beacon interf
Cc1cc(=O)oc2cc(OCC(=O)c3ccccc3)ccc12 | 1 | -2 | -12 | 0 | 5 | nt | nt
Cc1cc2oc(=O)cc(CN3CCN(c4ccc(Cl)c(Cl)c4)CC3)c2cc1Cl | 0 | 0 | nt | 0 | 2 | nt | nt
Cc1ccc(-c2nc(NCCCO)c3ccccc3n2)cc1 | -6 | 7 | -6 | 48 | 21 | nt | nt
O=S(=O)(c1ccc(NC(=S)N2CCCCC2CO)cc1)N1CCOCC1 (configuration not stated) | -1 | 60* | nt | -1 | 0 | -1 | -4
O=C(Nc1sc2c(c1C(=O)O)CCCCC2)c1ccccc1 | 4 | -2 | -5 | -1 | 2 | nt | nt
Cn1c(O)c(N=NC(=O)CNC(=O)c2cccnc2)c2ccccc21 | 0 | -1 | -4 | 0 | -30 | nt | nt
CCCOc1cc2c(C#N)c(N3CCCC3)nc(N)c2c(N)n1 | 19 | 97* | -1 | 24 | 51* | 3 | -2
COc1ccc2c(Cl)c(C(=O)N/N=C/c3ccc4c(c3)OCO4)sc2c1 | 3 | 62* | 0 | 16 | -2 | 2 | -4
O=C(N/N=C/c1ccc(F)cc1)c1c(O)c2ccccc2[nH]c1=O | 2 | 54* | -4 | 8 | 2 | 3 | -6
CCNC(=O)N(C)c1c(CC)nc2ccc(C(=O)N3CCN(S(=O)(=O)CC)CC3)cn12 | -2 | 53* | nt | -2 | -5 | 7 | 4
O=C(N/N=C\c1ccc(Br)o1)C1COc2ccccc2O1 (configuration not stated) | 4 | 51* | 40 | 2 | 3 | 4 | 2
Cc1ccc(C)c(N(C(=O)Cn2nnc(-c3cccs3)n2)C(C(=O)NC2CCCC2)c2ccncc2)c1 (configuration not stated) | -4 | 9 | 0 | -2 | 4 | nt | nt
CCn1ncc(Cl)c1C(=O)NC(C)c1ccccc1 (configuration not stated) | 1 | 2 | 0 | 0 | -2 | nt | nt
c1ccc2c(-c3cc(NCc4ccncc4)n4nccc4n3)cccc2c1 | -1 | 2 | nt | 4 | -3 | nt | nt
O=C(CNC(=O)c1ccccc1F)OCC(=O)c1ccc(Cl)s1 | -2 | 2 | -8 | -2 | 0 | nt | nt
CC1CC(C)C(=O)C(C(CC2CC(=O)NC(=O)C2)OC(=O)CC(=O)c2ccccc2)C1 (configuration not stated) | -1 | -1 | -10 | 0 | 1 | nt | nt

Bioassay records as filed in PubChem BioAssay.
